According to ChEMBL document CHEMBL1122443, “Synthesis and antitumor evaluation of selected 5,6-disubstituted 1(2)H-indazole-4,7-diones” (1983):
Activity calls are given as the source filed them. No cut-off for these calls is given here.

What was measured:
Mus musculus [1] = test: Antitumor activity in CF1 mice bearing Ehrlich ascites carcinoma measured as ascites volume at 3 mg/kg; type: functional
In short: (§1)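 Male CF1 mice (22–25 g) received 2 × 10⁶ Ehrlich carcinoma cells ip on day 0. Dosing was ip daily on days 1–8, with sacrifice on day 9. Ascites fluid volume per mouse and ascrit (packed cell volume) were measured for each group. Vehicle was 0.05% Tween 80, or 5% absolute EtOH in 0.05% Tween 80, used for both compound and control. 6-Mercaptopurine was the positive control.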

Mus musculus [2] = test: Antitumor activity in CF1 mice bearing Ehrlich ascites carcinoma measured as percentage inhibition at 8 mg/kg; type: functional
In short: (§2)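 Ehrlich ascites model in male CF1 mice (22–25 g): 2 × 10⁶ cells ip on day 0, ip dosing days 1–8, kill on day 9. Percent inhibition = 100 − [(treated volume × treated ascrit)/(control volume × control ascrit)]. Greater than 80% was taken as significant. Vehicle was 0.05% Tween 80, alone or with 5% absolute EtOH. 6-Mercaptopurine was the positive control.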

Mus musculus [3] = test: Antitumor activity in CF1 mice bearing Ehrlich ascites carcinoma measured as survivors on day 9 at 8 mg/kg; 5/6; type: functional
Mus musculus [4] = test: Antitumor activity in CF1 mice bearing Ehrlich ascites carcinoma measured as survivors on day 9 at 5 mg/kg; 5/5; type: functional
Mus musculus [5] = test: Average days survived for treated / average days survived for control at 1 (mg/kg); 10/9.2; type: functional
Mus musculus [6] = test: Antitumor activity in CF1 mice bearing Ehrlich ascites carcinoma measured as survivors on day 9 at 3 mg/kg; 6/6; type: functional
Mus musculus [7] = test: Antitumor activity in CF1 mice bearing Ehrlich ascites carcinoma measured as percent ascrit packed cell volume at 8 mg/kg; type: functional; in short: as §1
Mus musculus [8] = test: Antitumor activity in CF1 mice bearing Ehrlich ascites carcinoma measured as percentage inhibition at 5 mg/kg; type: functional; in short: as §2
Mus musculus [9] = test: Anti tumor activity in mice bearing lymphocytic leukemia P-388 at 1 mg/kg; type: functional
In short: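 Male BDF1 mice (20–23 g) were inoculated ip with 1 × 10⁶ P-388 leukemia cells on day 0. Compound was given ip once daily on days 1–14 in 0.05% Tween 80 vehicle, with a vehicle control group and 5-fluorouracil as positive control. Activity was scored as % T/C, average days survived treated/control, with >125% taken as significant.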

Mus musculus [10] = test: Antitumor activity in CF1 mice bearing Ehrlich ascites carcinoma measured as ascites volume at 5 mg/kg; type: functional; in short: as §1
Mus musculus [11] = test: Antitumor activity in CF1 mice bearing Ehrlich ascites carcinoma measured as percent ascrit packed cell volume at 5 mg/kg; type: functional; in short: as §1
Mus musculus [12] = test: Antitumor activity in CF1 mice bearing Ehrlich ascites carcinoma measured as ascites volume at 8 mg/kg; type: functional; in short: as §1
Mus musculus [13] = test: Antitumor activity in CF1 mice bearing Ehrlich ascites carcinoma measured as percentage inhibition at 3 mg/kg; IA=inactive; type: functional, organism-based; parameters: dose 3 mg/kg
In short: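 In the Ehrlich ascites model, male CF1 mice (22–25 g) received 2 × 10⁶ cells ip on day 0 and compound ip on days 1–8, with a vehicle of 0.05% Tween 80 ± 5% EtOH. Ascites volume and ascrit were taken on day 9. % inhibition = 100 − [(vol × ascrit, treated)/(vol × ascrit, control)], with >80% taken as significant.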

Mus musculus [14] = test: (§3) Antitumor activity in CF1 mice bearing Ehrlich ascites carcinoma measured as percent ascrit packed cell volume at 3 mg/kg; type: functional
In short: (§4)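 CF1 male mice (22–25 g) were inoculated ip with 2 × 10⁶ Ehrlich cells on day 0 and treated ip on days 1–8 in 0.05% Tween 80 or 5% EtOH/0.05% Tween 80 vehicle. On day 9 the mice were sacrificed, and the ascrit (packed cell volume) of the ascites fluid was determined.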

Mus musculus [15] = test: Antitumor activity in CF1 mice bearing Ehrlich ascites carcinoma measured as percentage inhibition at 3 mg/kg; IA means inactive; type: functional, organism-based; parameters: dose 3 mg/kg; in short: as §2
Mus musculus [16] = test: Antitumor activity in CF1 mice bearing Ehrlich ascites carcinoma measured as percent ascrit packed cell volume at 1 mg/kg; type: functional; in short: as §4
Mus musculus [17] = test: Antitumor activity in 6 CF1 mice bearing Ehrlich ascites carcinoma measured as survivors on day 9 at 5 mg/kg; 6/6; type: functional
Mus musculus [18] = test: Antitumor activity in 6 CF1 mice bearing Ehrlich ascites carcinoma measured as survivors on day 9 at 3 mg/kg; 6/6; type: functional
Mus musculus [19] = test: as §3; type: functional; in short: as §1; remark: listed apart in the source
Mus musculus [20] = test: Antitumor activity in CF1 mice bearing Ehrlich ascites carcinoma measured as percentage inhibition at 1 mg/kg; IA means inactive; type: functional, organism-based; parameters: dose 1 mg/kg; in short: as §2
Mus musculus [21] = test: Antitumor activity in 6 CF1 mice bearing Ehrlich ascites carcinoma measured as survivors on day 9 at 8 mg/kg; 5/6; type: functional
Mus musculus [22] = test: Antitumor activity in CF1 mice bearing Ehrlich ascites carcinoma measured as ascites volume at 1 mg/kg; type: functional
In short: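 Ehrlich ascites cells (2 × 10⁶) were implanted ip in male CF1 mice (22–25 g) on day 0. Dosing was ip on days 1–8 in 0.05% Tween 80 or 5% EtOH/0.05% Tween 80, with vehicle controls. Mice were killed on day 9, and ascites fluid volume per mouse was measured.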

Mus musculus [23] = test: Antitumor activity in 6 CF1 mice bearing Ehrlich ascites carcinoma measured as survivors on day 9 at 1 mg/kg; 6/6; type: functional
Mus musculus [24] = test: Antitumor activity in CF1 mice bearing Ehrlich ascites carcinoma measured as percentage inhibition at 3 mg/kg; type: functional; in short: as §2
Mus musculus [25] = test: Antitumor activity in 6 CF1 mice bearing Ehrlich ascites carcinoma measured as survivors on day 9 at 5 mg/kg; 5/6; type: functional
Mus musculus [26] = test: Antitumor activity in CF1 mice bearing Ehrlich ascites carcinoma measured as percentage inhibition at 8 mg/kg; IA means inactive; type: functional, organism-based; parameters: dose 8 mg/kg; in short: as §2
Mus musculus [27] = test: Antitumor activity in 6 CF1 mice bearing Ehrlich ascites carcinoma measured as survivors on day 9 at 8 mg/kg; 6/6; type: functional

SMILES | ascites volume (Mus musculus [1]) | inhibition in vivo at 8 mg/kg (Mus musculus [2]) | packed cell volume (Mus musculus [7]) | inhibition in vivo at 5 mg/kg (Mus musculus [8]) | ascites volume (Mus musculus [10]) | packed cell volume (Mus musculus [11]) | ascites volume (Mus musculus [12]) | packed cell volume (Mus musculus [14]) | Survivors (Mus musculus [17]) | Survivors (Mus musculus [18]) | packed cell volume (Mus musculus [19]) | Survivors (Mus musculus [21]) | inhibition in vivo at 3 mg/kg (Mus musculus [24]) | further results
CC(=O)NC1=C(N2CC2)C(=O)c2c(cnn2C)C1=O | 3.2 ml mouse-1 | 25.8% | 38.6% | 78.3% | 0.9 ml mouse-1 | 37.4% | 1.2 ml mouse-1 | 41.4% |  |  |  |  |  | Survivors (Mus musculus [3]): 5; Survivors (Mus musculus [4]): 5; Average survival (days) (Mus musculus [5]): 10; Survivors (Mus musculus [6]): 6; T/C (Mus musculus [9]): 109%; inhibition (Mus musculus [13]): inactive
CC(=O)NC1=C(Cl)C(=O)c2[nH]ncc2C1=O | 3.6 ml mouse-1 | 46.9% | 30.8% | 83.2% | 0.33 ml mouse-1 | 20.2% | 1.8 ml mouse-1 |  | 6 | 6 | 38.1% | 5 |  | inhibition (Mus musculus [15]): inactive; packed cell volume (Mus musculus [16]): 40%; inhibition (Mus musculus [20]): inactive; ascites volume (Mus musculus [22]): 3.6 ml mouse-1; Survivors (Mus musculus [23]): 6
CC(=O)NC1=C(Cl)C(=O)c2c(cnn2C)C1=O | 1.7 ml mouse-1 | 61.7% | 37.9% | 90% | 0.56 ml mouse-1 | 29% | 0.62 ml mouse-1 | 20% |  | 6 |  | 5 | 67.8% | Survivors (Mus musculus [25]): 5
Cn1ncc2c1C(=O)C(Cl)=C(N)C2=O | 2 ml mouse-1 |  | 33.9% | 8.4% | 1 ml mouse-1 | 35.4% | 1.9 ml mouse-1 |  | 6 | 6 | 44% |  | 25.3% | inhibition (Mus musculus [26]): inactive; Survivors (Mus musculus [27]): 6
